# Measured values as given in the M2OR odorant receptor database.
# How the values were obtained:
# Conditions in all cases: stereoisomer not certain
# [1] = target: UniProt A0PK57
# Procedure, shortened: (§1)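 Assay methods differ from source to source, frequently being transient luciferase assays in mammalian cell lines. For each receptor–molecule pair, the label responsive (active) applies when the original authors judged the measured signal statistically different from baseline, and non-responsive (inactive) applies otherwise.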
# [2] = target: UniProt A2ASV2
# Procedure, shortened: as §1
# [3] = system: Q8VF87 L210I
# Procedure, shortened: as §1
# [4] = system: Q8VF87 V108T E162D V184F I202L L210I A279V
# Procedure, shortened: as §1
# [5] = system: Q8VF87 V108T E162D V184F I202L L210I
# Procedure, shortened: as §1
# [6] = system: Q8VF87 V108T E162D V184F I202L
# Procedure, shortened: as §1
# [7] = system: Q8VF87 V108T E162D V184F
# Procedure, shortened: as §1
# [8] = system: Q8VF87 V108T E162D
# Procedure, shortened: as §1
# [9] = system: Q8VF87 V108T
# Procedure, shortened: as §1
# [10] = system: Q8VF87 V184F
# Procedure, shortened: as §1
# UniProt A2ASV2, sequence (A2ASV2 as listed by the source): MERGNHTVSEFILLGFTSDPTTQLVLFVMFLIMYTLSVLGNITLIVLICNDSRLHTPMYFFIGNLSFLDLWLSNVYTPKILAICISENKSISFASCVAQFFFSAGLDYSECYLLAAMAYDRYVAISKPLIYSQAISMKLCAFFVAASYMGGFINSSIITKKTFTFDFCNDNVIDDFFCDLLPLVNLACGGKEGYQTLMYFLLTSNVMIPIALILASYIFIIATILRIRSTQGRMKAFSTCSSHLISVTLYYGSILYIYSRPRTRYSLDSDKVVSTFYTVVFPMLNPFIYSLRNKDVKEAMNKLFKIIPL
# UniProt A0PK57, sequence (A0PK57 as listed by the source): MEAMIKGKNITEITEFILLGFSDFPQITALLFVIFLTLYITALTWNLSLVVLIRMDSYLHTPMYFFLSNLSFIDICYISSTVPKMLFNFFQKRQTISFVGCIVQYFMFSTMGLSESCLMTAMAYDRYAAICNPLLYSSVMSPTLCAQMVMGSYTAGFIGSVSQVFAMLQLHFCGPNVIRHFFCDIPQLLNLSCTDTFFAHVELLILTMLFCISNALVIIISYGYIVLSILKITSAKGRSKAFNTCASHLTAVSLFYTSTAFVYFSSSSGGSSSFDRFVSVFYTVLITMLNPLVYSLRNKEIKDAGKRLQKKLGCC
structure (smiles),measurement,setting,value
CC1CCCCCCCCCCCCC(=O)C1 (stereo unspecified),odorant receptor agonist call,[1],inactive
O=C1CCOc2ccccc21,odorant receptor agonist call,[2],inactive
O=c1ccc2ccccc2o1,odorant receptor agonist call,[2],active
CCC(S)C(C)CO (stereo unspecified),odorant receptor agonist call,[3],inactive
same,odorant receptor agonist call,[4],inactive
same,odorant receptor agonist call,[5],inactive
same,odorant receptor agonist call,[6],inactive
same,odorant receptor agonist call,[7],inactive
same,odorant receptor agonist call,[8],inactive
same,odorant receptor agonist call,[9],inactive
same,odorant receptor agonist call,[10],inactive
